Rows were chosen to be rich in hits. Some 4.2% of all compounds tested hit in one or more screens of this group.
AHR activator: AHR activators, primary screen, cell-based, luminescence, luciferase reporter, human; activation, % at 5 µM; AHR-responsive luciferase reporter cells; Aryl hydrocarbon receptor (Homo sapiens), P35869; 2.5% of 320,000 active; AID 2796, 2010; in the data active = activation above about 47%
SENP1 FRET inh: human SENP1 catalytic domain inhibitors, primary screen, biochemical, FRET, uHTS. Sentrin-specific protease 1 (Homo sapiens), Q9P0U3. recombinant SENP1 catalytic domain, CyPet-SUMO1-YPet FRET cleavage. inhibition, % at 10 µM. 0.21% of 360,000 active;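 active = inhibition at least 30% at 10 µM, raw YFP signal under a set limit, fluorescence ratio 0.5 to 1.5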
Target sequence (Q9P0U3 419-644 limits assumed): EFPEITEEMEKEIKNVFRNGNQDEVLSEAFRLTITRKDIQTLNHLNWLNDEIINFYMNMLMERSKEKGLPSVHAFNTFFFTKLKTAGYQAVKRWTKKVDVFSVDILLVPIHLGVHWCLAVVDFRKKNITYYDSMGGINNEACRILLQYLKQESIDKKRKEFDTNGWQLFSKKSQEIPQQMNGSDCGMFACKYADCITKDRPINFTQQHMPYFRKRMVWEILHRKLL
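Compound: 10 µM single point, 0.5% DMSO; Test system: hSENP1 catalytic domain, recombinant; Timing: 50 min reaction at room temperature; Technique: FRET, CFP and YFP emission; Control set: no-enzyme wells low, DMSO-plus-enzyme wells high control.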
HDAC3 inh: HDAC3 deacetylase inhibitors, primary screen, biochemical, fluorescence, cell-free homogeneous; Histone deacetylase 3 (Homo sapiens), O15379; 0.15% of 320,000 active; recombinant HDAC3, fluorogenic peptide/trypsin coupled; inhibition, % at 8.3 µM; in the data active = inhibition above about 26%, passing the limit was not always enough
Target sequence (O15379 whole entry, looked up): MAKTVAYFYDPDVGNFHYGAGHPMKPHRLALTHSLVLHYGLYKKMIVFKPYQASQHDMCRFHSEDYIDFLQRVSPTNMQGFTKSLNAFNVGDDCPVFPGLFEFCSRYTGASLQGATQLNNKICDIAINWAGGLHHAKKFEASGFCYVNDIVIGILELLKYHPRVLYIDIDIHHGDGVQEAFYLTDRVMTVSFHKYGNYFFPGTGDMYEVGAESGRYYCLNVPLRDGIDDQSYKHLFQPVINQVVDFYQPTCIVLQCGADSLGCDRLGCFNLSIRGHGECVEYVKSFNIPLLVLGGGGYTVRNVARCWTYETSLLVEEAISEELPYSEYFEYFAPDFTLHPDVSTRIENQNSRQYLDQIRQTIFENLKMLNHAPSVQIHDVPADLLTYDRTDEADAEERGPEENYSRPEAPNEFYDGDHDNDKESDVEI
M18AAP inhibitor: PfM18AAP inhibitors, malaria aminopeptidase, primary screen, biochemical, QFRET, recombinant enzyme; AID 1822, 2009; M18 aspartyl aminopeptidase (Plasmodium falciparum 3D7); 1.2% of 290,000 active; inhibition, % at 7.35 µM; H-Glu-NHMec fluorogenic cleavage;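 active = inhibition above the campaign mean inhibition over all tested compounds plus 3 SD, cut at about 28% in these data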
GAA850 FXN act: FXN promoter activators, primary screen, cell-based, luciferase luminescence, HEK293 lucGAA850; 0.56% of 360,000 active; HEK293 lucGAA850 FXN promoter luciferase reporter, 24 h; percent of 10 µM SAHA response; activation, % at 6 µM;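 active = activation above the average of all compounds screened plus 3 SD, cutoff fixed separately per campaign, cut at about 7.5% in these data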
CTSL1 counter: Fasciola hepatica cathepsin L1 inhibitors, primary screen, counter-screen for PFM18AAP inhibitor project, biochemical, QFRET, fluorogenic peptide substrate; recombinant F. hepatica cathepsin L1, Z-Leu-Arg-MCA fluorescence; inhibition, % at 5.96 µM; AID 1906, 2009; 0.49% of 300,000 active;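 active = inhibition above the mean of all tested compounds plus 3 SD, set per screening campaign, cut at about 17% in these data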
A number is an active result; i = inactive; nt = not tested or not shown.

SMILES	AHR activator	SENP1 FRET inh	HDAC3 inh	M18AAP inhibitor	GAA850 FXN act	CTSL1 counter
C/C(CC(=O)Nc1cc(Cl)ccc1Cl)=N\NC(=O)c1ccccc1Br	71.3	i	i	i	i	i
COc1cccc(-c2noc(C(C)n3nc(C)c([N+](=O)[O-])c3C)n2)c1 (centres undefined)	i	i	i	i	i	18.3
Nc1ccc2c(c1)C(=O)C(=O)c1ccccc1-2	i	i	i	i	i	112
CC(=O)NN1C(=O)c2ccccc2NC1c1ccccn1 (centres undefined)	i	i	i	40	i	i
O=C(Nc1ccccc1)Nc1cccc(Cl)c1	i	i	i	i	i	i
COc1cccc(NC(=O)C(=O)NCc2ccncc2)c1	53	i	i	i	i	i
CCn1cc(C(=O)OCC(=O)NCc2ccccc2Cl)c(=O)c2ccc(C)nc21	i	i	i	i	i	16.7
Cc1ccc(NCc2nc3ccccc3n2C)c(C)c1	76.3	i	i	i	i	i
COc1ccc(CCNS(=O)(=O)c2ccc(Br)cc2)cc1OC	i	i	i	i	i	i
CC(C)c1ccc(C2(C)NC(=O)N(CC(=O)NCC3COc4ccccc4O3)C2=O)cc1 (centres undefined)	i	i	i	nt	i	nt
COc1ccccc1NC(=O)c1sc2ncn(Cc3ccccc3C)c(=O)c2c1C	i	i	i	i	i	i
Cc1c(-c2ccccc2)n(O)[n+]([O-])c1-c1ccccc1	nt	i	nt	nt	i	nt
Cc1cc(C)c(SSc2nnnn2-c2ccccc2)c(C)c1	nt	i	nt	nt	i	nt
CC1(NC(=O)Cc2csc(-c3cccc(Cl)c3)n2)CCS(=O)(=O)C1 (centres undefined)	i	i	i	nt	i	nt
Cc1c(/C=N/NC(=O)C(NC(=O)c2ccc3c(c2)OCO3)C(C)C)c2ccccc2n1C (centres undefined)	51	i	i	i	i	i
CC(SCC(=O)NC(C)C1CC2CCC1C2)C(=O)O (centres undefined)	i	i	i	i	i	i
COCCNC(=O)CSc1nc2ccc(N3CCOCC3)cc2c(=O)n1CCc1ccccc1	73.0	i	i	i	i	i
O=C(NC1CCCCC1)c1ccc(-c2ccccc2[N+](=O)[O-])o1	59.4	i	i	i	i	i
Nc1[nH]c(C(=O)c2ccccc2)c(-c2ccc(Cl)cc2)c1C(=O)NCCc1c[nH]c2ccccc12	nt	i	nt	nt	nt	nt
Cc1ccc(C2=Nc3ccc(Br)cc3C(c3ccncc3)=NN2)cc1	i	i	i	i	i	i
C/C(=N\Nc1nnc2c3ccccc3n(C)c2n1)c1ccc(C)o1	88.1	i	i	i	i	i
COc1ccc2sc(-c3ccccc3OC)c(C#Cc3cncn3C)c2c1	47.9	i	nt	nt	i	nt
Cc1cccc(-n2c(=S)[nH]c3c(oc4ccccc43)c2=O)c1	62	i	i	i	i	i
Cc1nc2nc(C)n(CCN3CCOCC3)c(=O)c2c(-c2cccc([N+](=O)[O-])c2)c1C(=O)CCCCCCCCCCN1CCC(c2ccccc2)(c2ccccc2)CC1	nt	i	nt	nt	i	nt
O=c1cc(CN(Cc2ccccc2)Cc2ccccc2)c2ccccc2o1	nt	i	nt	nt	nt	nt
SMILES	AHR activator	SENP1 FRET inh	HDAC3 inh	M18AAP inhibitor	GAA850 FXN act	CTSL1 counter
COc1ccc(CNc2ccc3cn[nH]c3c2)c(OC)c1OC	i	i	i	i	i	i
Nc1cccc(C(=O)OCC(=O)Nc2cccc3c2C(=O)c2ccccc2C3=O)c1	i	32.6	i	i	i	i
CC(C)(C)OC(=O)N[C@H](C(=O)OC(C)(C)C)c1ccc2c(c1)OCO2	i	i	i	nt	i	nt
COCCNC(=O)C1(C)CCCN(C(=O)c2ccco2)C1 (centres undefined)	nt	i	nt	nt	i	nt
COc1ccccc1C(=O)Nc1cccc(N(C)S(C)(=O)=O)c1	50.7	i	i	i	i	i
CCc1ccc(C(=O)CSC2=C(C#N)C(c3ccco3)C(C(C)=O)=C(C)N2)cc1 (centres undefined)	i	nt	i	i	nt	i
Cc1cc(C)c(NC(=O)C2C(=O)Nc3ccccc3C(=O)N2C(C)(C)C)c(C)c1 (centres undefined)	nt	i	nt	nt	nt	nt
Nc1cc(N)cc(-c2nc3ccccc3o2)c1	72	i	i	nt	i	i
CCOC(=O)N1CCN(C(=O)c2ccc3c(c2)N(C)C(=O)/C(=C\c2ccc(OCC)c(OC)c2)S3)CC1	i	i	i	i	i	20
CC(=O)N1CCc2cc(N=NC3=C(O)CC(C)(C)CC3=O)ccc21	i	67	i	i	i	i
CCc1cc2cc3c(cc2nc1SCC(=O)N1CCN(C(=O)c2ccco2)CC1)OCO3	i	i	i	i	i	i
CCc1ccc(NC(=O)c2ccc(NC3=NC4CS(=O)(=O)CC4S3)cc2)cc1 (centres undefined)	i	i	i	i	i	i
COc1ccc2o/c(=N\O)c(C(=O)Nc3ccccc3OC)cc2c1	i	i	i	i	i	i
O=C(O)c1ccc(/C=N/n2c(C3CCCCC3)n[nH]c2=S)cc1	i	i	i	29.5	i	i
CCOC(=O)c1ccc2ncc(C(=O)OCC)c(NCCN(C)C)c2c1	i	i	i	i	i	66
COc1cc(OC)cc(C(=O)Nc2cccnc2)c1	59.5	i	i	i	i	i
Cc1ccc2nc(SCc3nnc(-c4ccccc4Br)o3)[nH]c2c1	52.5	i	i	i	i	i
CCCCNC(=O)C1(C)CCN1C(=O)c1ccc2c(c1)CCO2 (centres undefined)	nt	i	nt	nt	i	nt
Cn1cccc1C(=O)OCC(=O)N1CCc2ccccc2C1	nt	i	nt	nt	i	nt
COc1cc(C(=O)COC(=O)CNC(=O)C2CCCCC2)cc(OC)c1OC	i	i	i	i	i	35.8
O=C(Nc1ccc(Cl)cc1C(=O)Nc1ccc(Br)cn1)c1ccco1	61.3	i	i	i	i	i
CCn1nc(C)c(CNC(=O)Nc2ccc3c(c2)OCO3)c1C	68	i	i	i	i	i
O=C(CCS(=O)(=O)c1ccccc1)N(CCCN1CCOCC1)c1nc2c(F)cccc2s1	i	i	i	nt	i	i
Cc1c(=O)n(OCc2cccc(F)c2)c2ccccc2[n+]1[O-]	84	i	i	i	i	i
O=C(NCCc1ccc(Cl)cc1)c1ccc2ccccc2n1	i	i	i	i	i	i
SMILES	AHR activator	SENP1 FRET inh	HDAC3 inh	M18AAP inhibitor	GAA850 FXN act	CTSL1 counter
CC(C)NC(=O)Nc1ccc2c(c1)C(=O)N([C@H](C)CO)C[C@H](C)[C@@H](CN(C)S(=O)(=O)c1cn(C)cn1)O2	i	i	i	nt	i	nt
CCCCN(C(=O)c1cc2c(s1)CCCCC2)c1c(N)n(CC(C)C)c(=O)[nH]c1=O	nt	i	nt	nt	i	nt
COc1nc(-c2ccccc2)ccc1-c1noc(-c2ccccc2)n1	i	i	i	i	i	i
CC(=O)N1CCc2cc(Br)cc(S(=O)(=O)CCC(=O)N3CCN(c4ccccn4)CC3)c21	i	i	i	i	i	21
Cc1ccc(S(=O)(=O)N2CCCC2C(=O)NCc2ccncc2)cc1 (centres undefined)	i	i	i	i	i	i
Cc1ccc(-c2cnc(SCCNC(=O)c3ccco3)[nH]2)cc1	61	i	i	nt	i	i
Cn1c(NC(=O)c2cccnc2)nc2ccccc21	77.8	i	i	i	i	i
CCn1nc(C)c(/C=N\NC(=O)c2ccc3c(c2)OCO3)c1C	73	i	i	i	i	i
CCc1n[nH]c(=S)n1/N=C/c1ccccc1OCc1ccc(Cl)cc1	66	i	i	i	i	i

Screening results (PubChem BioAssay)
